Inhibition data for 30 molecules are collected here from PubChem BioAssay AID489030 (Sanford-Burnham Center for Chemical Genomics, 2010).

Hit rate of the full screen: of about 330,000 compounds, about 2,400 (0.73%) were called active. The calls were made as follows: active = inhibition of at least 40% at 20 µM; inactive = the rest. The full list was thinned out, with actives kept by preference.

Sequence of Apoptotic protease-activating factor 1 (Homo sapiens) (O14727 whole entry, looked up): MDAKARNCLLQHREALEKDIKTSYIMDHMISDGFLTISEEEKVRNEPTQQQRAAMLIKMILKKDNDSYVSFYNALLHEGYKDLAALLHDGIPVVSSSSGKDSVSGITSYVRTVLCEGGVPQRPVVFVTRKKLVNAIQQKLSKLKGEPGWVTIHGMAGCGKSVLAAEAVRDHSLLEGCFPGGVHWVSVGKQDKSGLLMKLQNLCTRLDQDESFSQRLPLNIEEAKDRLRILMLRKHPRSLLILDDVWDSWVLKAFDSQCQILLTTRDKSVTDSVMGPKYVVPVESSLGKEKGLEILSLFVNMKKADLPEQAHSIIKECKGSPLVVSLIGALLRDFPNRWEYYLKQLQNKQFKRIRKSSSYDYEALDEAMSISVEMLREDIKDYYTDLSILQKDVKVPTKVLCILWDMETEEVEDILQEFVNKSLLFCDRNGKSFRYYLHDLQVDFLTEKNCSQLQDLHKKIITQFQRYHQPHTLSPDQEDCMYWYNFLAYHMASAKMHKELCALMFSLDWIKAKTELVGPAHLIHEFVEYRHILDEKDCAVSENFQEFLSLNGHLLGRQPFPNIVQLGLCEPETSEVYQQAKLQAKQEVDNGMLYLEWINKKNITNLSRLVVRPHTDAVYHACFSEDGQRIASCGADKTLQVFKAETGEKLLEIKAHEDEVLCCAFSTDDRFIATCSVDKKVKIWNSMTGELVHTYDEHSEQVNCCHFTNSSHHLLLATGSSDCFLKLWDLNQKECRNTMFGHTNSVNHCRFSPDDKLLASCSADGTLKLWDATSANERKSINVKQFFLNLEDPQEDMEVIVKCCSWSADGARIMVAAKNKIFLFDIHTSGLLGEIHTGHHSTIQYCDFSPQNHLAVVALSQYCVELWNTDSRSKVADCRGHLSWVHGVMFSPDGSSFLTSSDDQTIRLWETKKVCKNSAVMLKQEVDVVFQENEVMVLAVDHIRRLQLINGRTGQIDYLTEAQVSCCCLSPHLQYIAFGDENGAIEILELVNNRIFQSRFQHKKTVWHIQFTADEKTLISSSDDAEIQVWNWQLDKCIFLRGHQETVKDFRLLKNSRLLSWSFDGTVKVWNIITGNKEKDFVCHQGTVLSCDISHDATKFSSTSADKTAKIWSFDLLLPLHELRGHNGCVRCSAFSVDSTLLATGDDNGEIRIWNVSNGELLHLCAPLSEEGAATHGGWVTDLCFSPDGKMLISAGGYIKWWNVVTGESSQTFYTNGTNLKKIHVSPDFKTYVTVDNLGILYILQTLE

This assay concerns the target Apoptotic protease-activating factor 1 (Homo sapiens) (UniProt O14727). The assay is described as follows: blockers of Apaf-1-driven caspase-3 activation – biochemical, DEVD-Rh110 fluorescence, uHTS, primary screen (AID 489030).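 Also: plate controls were DMSO wells for no effect and DEVD-CHO caspase inhibitor wells for full effect.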 The conditions noted are these: reconstituted apoptosome caspase-3 activity, at 20 µM, hits give high values. In outline:
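Assay system: Apoptosome proteins | Medium: pH 7.5 Hepes buffer with CHAPS, BSA, DTT | Also added: Cytochrome c and DEVD-Rh110 substrate | Times: 30 min plus 50 min, RT | Detection: Rhodamine 110 fluorescence at Ex 480/Em 540 nm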
Regarding `CNC(=O)N(C)c1nnc(C(C)(C)C)s1`, the inhibition was -10.6% (inactive).

Regarding `CCOc1ccc(CN(CCCl)CCCl)cc1C(=O)OC`, the inhibition is -1.62% (inactive). In the case of `CCc1nc2ccccc2c(=O)n1-c1cccc(OC)c1`, the inhibition was -11.3% (inactive). Turning to `O=C(Cc1ccc(Cl)cc1)NCCN1CCN(C(=O)Cc2ccc(Cl)cc2)CC1`, the inhibition is -6.49% (inactive). On to `CCCn1c(C(=O)c2ccccc2OC)nc2ccccc21`, for which the inhibition was 6.27% (inactive). Regarding `CCCCCCCCCCCCn1ccc(=N)cc1`, the inhibition is 43.9% (active). As for `CNCC(O)c1cc(F)c(OCc2ccccc2)c(OCc2ccccc2)c1F` (stereo not given), the inhibition was 45.9% (active). For the molecule `CCOC(=O)c1c(N)n(Cc2ccccc2)c2nc3ccccc3nc12`, the inhibition was 79.9% (active). Take `COC(=O)CN1C(=O)C2(C(C(=O)OC)=C(N)Oc3ccccc32)C2=C1CC(C)(C)CC2=O` (stereo not given): the inhibition is -21% (inactive). For the molecule `COc1cc(Cn2c(N)c(C(=O)NCc3ccco3)c3nc4ccccc4nc32)cc(OC)c1OC`, the inhibition was 96.1% (active). As to `CCOC(=O)C(O)(c1ccc(NC(=O)c2ccco2)c(OC)c1)C(F)(F)F` (stereo not given), the inhibition is 5.81% (inactive).

For `c1ccc2sc(N3CCNCC3)nc2c1`, the inhibition is -11.3% (inactive). Take `CC(=O)NC(=O)NC(C)Cc1ccccc1` (stereo not given): the inhibition is -10.3% (inactive). Turning to `CCCCn1c(=O)c(C(=O)Nc2ccccc2Cl)c(O)c2ccccc21`, the inhibition is -6.34% (inactive).

Turning to `CN(C)/C=C(\C=[N+](C)C)c1[nH]ncc1[N+](=O)[O-]`, the inhibition is -1.23% (inactive). Consider `CN(C)C(=O)Oc1ccc(NC(=O)N2CCOCC2)cc1`, for which the inhibition was -15% (inactive).

Regarding `COC(=O)C1=C(c2ccc(F)cc2F)C[C@@H]2CC[C@H]1N2C(=O)NC1CC1`, the inhibition is 3.15% (inactive). Regarding `CC/C(=N\NC(=O)c1ccccc1O)c1c(O)n(Cc2ccccc2)c(=O)[nH]c1=O`, the inhibition was -8.27% (inactive). Take `CCCCCn1c(=O)c(C(=O)NCc2ccccc2)c(O)c2ccccc21`: the inhibition was -34.9% (inactive). In the case of `COC(=O)C1=C(c2c(C)noc2C)C[C@@H]2CC[C@H]1N2C(=O)NCc1ccc2c(c1)OCO2`, the inhibition was 1.57% (inactive). For `CCCCCn1c(=O)c(C(=O)Nc2c(C)n(C)n(-c3ccccc3)c2=O)c(O)c2ccccc21` the value was 46.4% (active); for `CC(Cc1ccccc1)NC=O` (stereo not given), 5.78% (inactive); for `C=CCN1C(=O)NC(=O)/C(=C/c2ccc(OCC(=O)Nc3ccc(C)cc3)cc2)C1=O`, 8.4% (inactive). The value for `COC(=O)C1=C(c2ccccc2)C[C@@H]2CC[C@H]1N2C(=O)NCc1ccco1` was 3.27% (inactive). Turning to `Cc1cccc(-n2c(O)c(/C=N/N3CCOCC3)c(=O)[nH]c2=S)c1`, the inhibition was 3.6% (inactive). With `Cn1c(O)c(C=NCCN2CCNCC2)c(=O)n(C)c1=O`, the inhibition is 6.24% (inactive). On to `CC(Cc1ccccc1)NCCC(c1ccccc1)c1ccccc1` (stereo not given), for which the inhibition was 41.5% (active). For `CCOC(=O)c1c(N)n(CCN2CCOCC2)c2nc3ccccc3nc12` the value was -3.48% (inactive); for `CC(C)c1c(CN(C)C(C)Cc2ccccc2)n(C)n(-c2ccccc2)c1=O` (stereo not given), 9.08% (inactive). The value for `CC(=C1C(=O)c2ccccc2C1=O)N1CCN(CCN=Cc2c(O)n(C)c(=O)n(C)c2=O)CC1` was 1.31% (inactive).

For orientation: inhibition means the drop in the measured response relative to a control, in per cent.
